# Experimental data as given in ChEMBL document CHEMBL1649147, “Antistaphylococcal activity of dihydrophthalazine antifolates, a family of novel antibacterial drugs” (2009).
# How the values were obtained:
# [1] = tested on: Staphylococcus aureus; assay: Antibacterial activity against methicillin-resistant Staphylococcus aureus 145 by broth macrodilution method; assay type: functional
# [2] = tested on: Staphylococcus aureus; assay: Antibacterial activity against methicillin-susceptible Staphylococcus aureus ATCC 29213 after 50 passages by agar dilution method; assay type: functional; conditions: ATCC29213
# Outline: (§1)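 Daily serial passage for up to 50 days at 35°C for 24 h in 1 ml MHB. […] Each transfer used 10 µl from the tube nearest the MIC (1–2 dilutions below) with the same turbidity as the drug-free control. […] MICs were measured by agar dilution, with changes given as log2 steps.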
# [3] = tested on: Staphylococcus epidermidis; assay: Antibacterial activity against methicillin-resistant, Linezolid non-susceptible coagulase-negative Staphylococcus epidermidis 345 by agar dilution method; assay type: functional
# [4] = tested on: Staphylococcus aureus; assay: Antibacterial activity against methicillin-susceptible Staphylococcus aureus 505 by broth macrodilution method; assay type: functional
# [5] = tested on: Staphylococcus epidermidis; assay: Antibacterial activity against methicillin-resistant, vancomycin-intermediate coagulase-negative Staphylococcus epidermidis 225 by agar dilution method; assay type: functional
# Outline: (§2)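 Agar dilution on Mueller-Hinton agar per CLSI guidelines. S. aureus ATCC 29213 and E. faecalis ATCC 29212 were run with each set, and test MICs were accepted only when the control strains fell within acceptable ranges.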
# [6] = tested on: Staphylococcus epidermidis; assay: Antibacterial activity against methicillin-resistant coagulase-negative Staphylococcus epidermidis 345 by broth macrodilution method; assay type: functional
# [7] = tested on: coagulase-negative staphylococci; assay: Antibacterial activity against methicillin-susceptible coagulase-negative staphylococci by agar dilution method
# [8] = tested on: Staphylococcus aureus; assay: Antibacterial activity against Tmp-susceptible coagulase-negative Staphylococcus aureus by agar dilution method; assay type: functional
# Outline: (§3)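 MICs by agar dilution on Mueller-Hinton agar following CLSI guidelines. S. aureus ATCC 29213 and E. faecalis ATCC 29212 were run as quality controls with each set, and test-strain MICs were kept only if control MICs fell within acceptable ranges.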
# [9] = tested on: Staphylococcus aureus; assay: Antibacterial activity against methicillin-resistant Staphylococcus aureus by agar dilution method; assay type: functional; outline: as §2
# [10] = tested on: Staphylococcus epidermidis; assay: Antibacterial activity against methicillin-susceptible coagulase-negative Staphylococcus epidermidis 057 by broth macrodilution method; assay type: functional
# [11] = tested on: Staphylococcus aureus; assay: Antibacterial activity against methicillin-susceptible, vancomycin-intermediate Staphylococcus aureus 505 by broth macrodilution method; assay type: functional
# [12] = tested on: Staphylococcus epidermidis; assay: Antibacterial activity against methicillin-resistant coagulase-negative Staphylococcus epidermidis 225 by broth macrodilution method; assay type: functional
# [13] = tested on: Staphylococcus aureus; assay: Antibacterial activity against Tmp-resistant Staphylococcus aureus by agar dilution method; assay type: functional; outline: as §3
# [14] = tested on: coagulase-negative staphylococci; assay: Antibacterial activity against methicillin-resistant coagulase-negative staphylococci by agar dilution method
# [15] = tested on: coagulase-negative staphylococci; assay: Antibacterial activity against Tmp-susceptible coagulase-negative staphylococci by agar dilution method
# [16] = tested on: Staphylococcus epidermidis; assay: Antibacterial activity against methicillin-resistant, Linezolid non-susceptible coagulase-negative Staphylococcus epidermidis 345 after 50 passages by agar dilution method; assay type: functional
# Outline: (§4)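 Daily serial passage for up to 50 days at 35°C for 24 h in 1 ml MHB. Each transfer used 10 µl from the tube nearest the MIC (1–2 dilutions below) with the same turbidity as the drug-free control. MICs were measured by agar dilution, with changes given as log2 steps.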
# [17] = tested on: Staphylococcus aureus; assay: Antibacterial activity against methicillin-resistant Staphylococcus aureus ATCC 43300 after 50 passages by agar dilution method; assay type: functional; conditions: ATCC43300
# Outline: (§5)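 Serial passage under drug. Inoculum was ~1 × 10^6 CFU/ml from overnight MHA growth, in 1 ml MHB at 35°C for 24 h. Drug ranged from 4 log2 steps above to 3 log2 steps below the MIC. […] MIC change is given as log2 steps.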
# [18] = tested on: Staphylococcus epidermidis; assay: Antibacterial activity against methicillin-susceptible coagulase-negative Staphylococcus epidermidis 057 after 50 passages by agar dilution method; assay type: functional; outline: as §4
# [19] = tested on: Staphylococcus epidermidis; assay: Antibacterial activity against methicillin-resistant, vancomycin-intermediate coagulase-negative Staphylococcus epidermidis 225 after 50 passages by agar dilution method; assay type: functional; outline: as §1
# [20] = tested on: Staphylococcus aureus; assay: Antibacterial activity against Tmp-susceptible Staphylococcus aureus by agar dilution method; assay type: functional; outline: as §3
# [21] = tested on: Staphylococcus epidermidis; assay: Antibacterial activity against methicillin-susceptible coagulase-negative Staphylococcus epidermidis 051 after 50 passages by agar dilution method; assay type: functional; outline: as §4
# [22] = tested on: Staphylococcus aureus; assay: Antibacterial activity against methicillin-susceptible, vancomycin-intermediate Staphylococcus aureus 505 after 50 passages by agar dilution method; assay type: functional; outline: as §1
# [23] = tested on: Staphylococcus aureus; assay: Antibacterial activity against methicillin-susceptible Staphylococcus aureus by agar dilution method; assay type: functional; outline: as §2
# [24] = tested on: Staphylococcus aureus; assay: Antibacterial activity against vancomycin-resistant Staphylococcus aureus VRS1 by broth macrodilution method; assay type: functional
# Outline: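 Michigan VRSA strain, one of 12 staphylococci later used in time-kill studies. MIC was determined by broth macrodilution and reported in μg/ml.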
# [25] = tested on: Staphylococcus aureus; assay: Antibacterial activity against methicillin-susceptible Staphylococcus aureus ATCC 29213 by broth macrodilution method; assay type: functional; conditions: ATCC29213
# [26] = tested on: Staphylococcus aureus; assay: Antibacterial activity against methicillin-resistant Staphylococcus aureus ATCC 43300 by broth macrodilution method; assay type: functional; conditions: ATCC43300
# [27] = tested on: coagulase-negative staphylococci; assay: Antibacterial activity against Tmp-resistant coagulase-negative staphylococci by agar dilution method
# [28] = tested on: Staphylococcus epidermidis; assay: Antibacterial activity against methicillin-resistant coagulase-negative Staphylococcus epidermidis 074 by broth macrodilution method; assay type: functional
# [29] = tested on: Staphylococcus epidermidis; assay: Antibacterial activity against methicillin-resistant coagulase-negative Staphylococcus epidermidis 197 after 50 passages by agar dilution method; assay type: functional; outline: as §4
# [30] = tested on: Staphylococcus aureus; assay: Antibacterial activity against methicillin-resistant and vancomycin-resistant Staphylococcus aureus VRS1 by agar dilution method; assay type: functional; outline: as §2
# [31] = tested on: Staphylococcus epidermidis; assay: Antibacterial activity against methicillin-susceptible coagulase-negative Staphylococcus epidermidis 051 by broth macrodilution method; assay type: functional
# [32] = tested on: Staphylococcus epidermidis; assay: Antibacterial activity against methicillin-resistant coagulase-negative Staphylococcus epidermidis 197 by broth macrodilution method; assay type: functional
# [33] = tested on: Staphylococcus aureus; assay: Antibacterial activity against methicillin-resistant and vancomycin-resistant Staphylococcus aureus VRS1 after 50 passages by agar dilution method; assay type: functional; outline: as §1
# [34] = tested on: Staphylococcus aureus; assay: Antibacterial activity against methicillin-resistant Staphylococcus aureus 145 after 50 passages by agar dilution method; assay type: functional; outline: as §5
# [35] = tested on: Staphylococcus aureus; assay: Antibacterial activity against methicillin-resistant Staphylococcus aureus 507 by broth macrodilution method; assay type: functional
smiles,measurement,setting,value
CN(C)c1ccc(O)c2c1C[C@H]1C[C@H]3[C@H](N(C)C)C(O)=C(C(N)=O)C(=O)[C@@]3(O)C(O)=C1C2=O [MINOCYCLINE],MIC,[1],4 µg/mL
same,MIC,[2],2 µg/mL
same,MIC,[3],0.5 µg/mL
same,MIC,[4],0.125 µg/mL
same,MIC,[5],0.125 µg/mL
same,MIC,[6],0.25 µg/mL
same,MIC,[7],0.125 µg/mL
same,MIC90,[7],0.5 µg/mL
same,MIC,[8],0.06 µg/mL
same,MIC50,[9],0.125 µg/mL
same,MIC90,[9],2 µg/mL
same,MIC,[10],0.5 µg/mL
same,MIC,[11],0.125 µg/mL
same,MIC,[12],0.125 µg/mL
same,MIC50,[13],0.25 µg/mL
same,MIC90,[13],8 µg/mL
same,MIC50,[14],0.25 µg/mL
same,MIC90,[14],1 µg/mL
same,MIC50,[15],0.125 µg/mL
same,MIC90,[15],1 µg/mL
same,MIC,[16],1 µg/mL
same,MIC,[17],1 µg/mL
same,MIC,[18],2 µg/mL
same,MIC,[19],1 µg/mL
same,MIC50,[20],0.125 µg/mL
same,MIC90,[20],0.25 µg/mL
same,MIC,[21],4 µg/mL
same,MIC,[22],1 µg/mL
same,MIC50,[23],0.125 µg/mL
same,MIC90,[23],0.25 µg/mL
same,MIC,[24],1 µg/mL
same,MIC,[25],0.125 µg/mL
same,MIC,[26],0.125 µg/mL
same,MIC50,[27],0.5 µg/mL
same,MIC90,[27],0.5 µg/mL
same,MIC,[28],0.25 µg/mL
same,MIC,[29],2 µg/mL
same,MIC,[30],0.5 µg/mL
same,MIC,[31],0.125 µg/mL
same,MIC,[32],0.125 µg/mL
same,MIC,[33],2 µg/mL
same,MIC,[34],8 µg/mL
same,MIC,[35],2 µg/mL
